Active and inactive are the calls of the source. The calls are words filed in the database; no cut-off is given here.
Experiments:
Calu-6 = assay: Cytotoxicity against human Calu6 cells expressing VIPR1 up to 10 uM in presence of 2% serum; assay type: functional, cell-based
Summary of the method: (§1)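 Cell proliferation in H727, H1299 and Calu6 lines, chosen for high VIPR1 expression. Medium held 2% serum to limit albumin sequestration. Compounds were tested at concentrations up to 10 µM.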

NCI-H727 = assay: Cytotoxicity against human NCI-H727 cells expressing VIPR1 up to 10 uM in presence of 2% serum; assay type: functional, cell-based; summary of the method: as §1
[1] = Plasma protein binding in mouse; assay type: ADME, cell-free; details: read-out: PPB (converted)
NCI-H1299 = assay: Cytotoxicity against human NCI-H1299 cells expressing VIPR1 up to 10 uM in presence of 2% serum; assay type: functional, cell-based; summary of the method: as §1
[2] = Plasma protein binding in human; assay type: ADME, cell-free; details: read-out: PPB (converted)
[3] = target: T1, Vasoactive intestinal polypeptide receptor 1 (Rattus norvegicus, UniProt P30083); assay: Antagonist activity at vasoactive intestinal peptide receptor 1 in rat RKE cells assessed as inhibition of VIP-induced intracellular cAMP accumulation incubated for 15 mins prior to VIP-stimulation measured after 30 mins by HTRF assay
T1 sequence (P30083 whole entry): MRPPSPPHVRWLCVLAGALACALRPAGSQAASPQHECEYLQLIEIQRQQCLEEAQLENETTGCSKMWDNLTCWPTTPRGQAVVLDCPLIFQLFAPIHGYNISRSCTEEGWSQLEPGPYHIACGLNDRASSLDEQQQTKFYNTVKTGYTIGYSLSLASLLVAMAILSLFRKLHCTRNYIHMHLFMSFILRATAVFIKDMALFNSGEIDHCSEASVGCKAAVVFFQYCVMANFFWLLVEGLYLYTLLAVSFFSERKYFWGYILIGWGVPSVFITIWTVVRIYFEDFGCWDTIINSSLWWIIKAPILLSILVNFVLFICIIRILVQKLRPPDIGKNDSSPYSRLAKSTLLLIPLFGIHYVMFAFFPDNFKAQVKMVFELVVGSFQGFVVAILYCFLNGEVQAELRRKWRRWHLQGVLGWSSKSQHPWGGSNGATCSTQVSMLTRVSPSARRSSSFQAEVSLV

[4] = target: T2, Vasoactive intestinal polypeptide receptor 1 (Rattus norvegicus) (UniProt P30083); assay: Displacement of [125I]VIP from vasoactive intestinal peptide receptor 1 in rat RKE cell membrane after 3 hrs by TopCount assay; assay type: cell membranes
T2 sequence (whole entry): T1 sequence (P30083 whole entry)
Summary of the method: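 Membranes from RKE-VIPR cells, 5 µg/well final, preincubated 10 min at room temperature with wheat germ agglutinin-coated PVT beads in 50 mM HEPES, 5 mM MgCl2, 1 mM CaCl2, 0.1% BSA. IC50 taken from a four-parameter logistic fit after subtracting nonspecific binding, defined with excess VIP.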

Row | fraction unbound [1] | fraction unbound [2] | IC50 [3] [nM] | Activity [4] | SMILES | Activity (Calu-6) | Activity (NCI-H727) | Activity (NCI-H1299)
1 | 0.1 | 0.1 | 740 | Active | CC(C)c1cc(C(C)(C)C)cc(-c2ccc(F)cc2)c1CO | inactive | inactive | inactive
2 | – | – | > 50000 | Active | Cc1ccccc1-c1cc(C(C)(C)C)cc(C(C)C)c1CO | inactive | inactive | inactive

Reference: ChEMBL document CHEMBL1955783, “Identification and optimization of small molecule antagonists of vasoactive intestinal peptide receptor-1 (VIPR1)” (Bioorg Med Chem Lett, 2012)
